In ChEMBL document CHEMBL1134286, “Novel erythromycin derivatives with aryl groups tethered to the C-6 position are potent protein synthesis inhibitors and active against multidrug-resistant respiratory pathogens” (J Med Chem, 2001):
In brackets after ≈: the same amount, converted by molar mass.

What was measured:
Type in all cases: functional
[1] = Minimum inhibitory concentration against Haemophilus influenzae DILL Amp-R
Method in brief: (§1)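 MICs were determined by agar dilution following National Committee for Clinical Laboratory Standards recommendations. Values are in µg/mL.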

[2] = Minimum inhibitory concentration against Streptococcus pneumoniae 5737 MLSB; method in brief: as §1
Staphylococcus aureus [3] = assay: Minimum inhibitory concentration against Staphylococcus aureus A 5177 MLSB-i; method in brief: as §1
Staphylococcus aureus [4] = assay: Minimum inhibitory concentration against Staphylococcus aureus ATCC 6538PEry-S; conditions: ATCC 6538P; method in brief: as §1
[5] = Minimum inhibitory concentration against Streptococcus pyogenes 930MLSB; method in brief: as §1
Staphylococcus aureus [6] = assay: Minimum inhibitory concentration against Staphylococcus aureus A 5278 MLSB-c; method in brief: as §1
[7] = Minimum inhibitory concentration against Streptococcus pyogenes EES 61 Ery-S; method in brief: as §1
[8] = Minimum inhibitory concentration against Streptococcus pyogenes PIU2548 efflux; method in brief: as §1
Streptococcus pneumoniae [9] = assay: Minimum inhibitory concentration against Streptococcus pneumoniae 5649 efflux; method in brief: as §1
Streptococcus pneumoniae [10] = assay: Minimum inhibitory concentration against Streptococcus pneumoniae ATCC 6303 Ery-S; method in brief: as §1

Row | MIC [1] [µg/mL] | MIC [2] [µg/mL] | MIC (Staphylococcus aureus [3]) [µg/mL] | MIC (Staphylococcus aureus [4]) [µg/mL] | MIC [5] [µg/mL] | MIC (Staphylococcus aureus [6]) [µg/mL] | MIC [7] [µg/mL] | MIC [8] [µg/mL] | MIC (Streptococcus pneumoniae [9]) [µg/mL] | MIC (Streptococcus pneumoniae [10]) [µg/mL] | SMILES
1 | 1 (≈ 1.31 µM) | 1 (≈ 1.31 µM) | 0.05 (≈ 0.0653 µM) | 0.05 (≈ 0.0653 µM) | 1 (≈ 1.31 µM) | > 100 | 0.004 (≈ 0.00522 µM) | 0.25 (≈ 0.326 µM) | 0.25 (≈ 0.326 µM) | 0.004 (≈ 0.00522 µM) | CC[C@H]1OC(=O)[C@H](C)C(=O)[C@H](C)[C@@H](O[C@@H]2O[C@H](C)C[C@H](N(C)C)[C@H]2O)[C@](C)(OC/C=C/c2ccc3ncccc3c2)C[C@@H](C)C(=O)[C@H](C)[C@H]2NC(=O)O[C@@]21C
2 | 8 (≈ 9.56 µM) | 4 (≈ 4.78 µM) | 0.2 (≈ 0.239 µM) | 0.39 (≈ 0.466 µM) | 32 (≈ 38.2 µM) | > 100 | 0.03 (≈ 0.0358 µM) | 2 (≈ 2.39 µM) | 2 (≈ 2.39 µM) | 0.125 (≈ 0.149 µM) | CC[C@H]1OC(=O)[C@H](C)C(=O)[C@H](C)[C@@H](O[C@@H]2O[C@H](C)C[C@H](N(C)C)[C@H]2O)[C@](C)(OC/C=C/c2cnc3ccccc3c2)C[C@@H](C)C(=O)[C@H](C)[C@H]2N(CCN(C)C)C(=O)O[C@]12C
3 | 64 (≈ 88.4 µM) | 32 (≈ 44.2 µM) | 1.56 (≈ 2.15 µM) | 1.56 (≈ 2.15 µM) | 32 (≈ 44.2 µM) | > 100 | 0.5 (≈ 0.69 µM) | 2 (≈ 2.76 µM) | 2 (≈ 2.76 µM) | 1 (≈ 1.38 µM) | CC[C@H]1OC(=O)[C@H](C)C(=O)[C@H](C)[C@@H](O[C@@H]2O[C@H](C)C[C@H](N(C)C)[C@H]2O)[C@](C)(OC/C=C/c2ccc(Cl)cc2)C[C@@H](C)C(=O)[C@H](C)[C@@H](O)[C@]1(C)O
4 | 4 (≈ 5.22 µM) | 8 (≈ 10.4 µM) | 0.1 (≈ 0.131 µM) | 0.1 (≈ 0.131 µM) | 32 (≈ 41.8 µM) | > 100 | 0.008 (≈ 0.0104 µM) | 0.25 (≈ 0.326 µM) | 0.25 (≈ 0.326 µM) | 0.008 (≈ 0.0104 µM) | CC[C@H]1OC(=O)[C@H](C)C(=O)[C@H](C)[C@@H](O[C@@H]2O[C@H](C)C[C@H](N(C)C)[C@H]2O)[C@](C)(OC/C=C/c2cccc3cnccc23)C[C@@H](C)C(=O)[C@H](C)[C@H]2NC(=O)O[C@@]21C
5 | 4 (≈ 5.22 µM) | 128 (≈ 167 µM) | 0.2 (≈ 0.261 µM) | 0.2 (≈ 0.261 µM) | 64 (≈ 83.6 µM) | > 100 | 0.03 (≈ 0.0392 µM) | 2 (≈ 2.61 µM) | 1 (≈ 1.31 µM) | 0.03 (≈ 0.0392 µM) | CC[C@H]1OC(=O)[C@H](C)C(=O)[C@H](C)[C@@H](O[C@@H]2O[C@H](C)C[C@H](N(C)C)[C@H]2O)[C@](C)(OC/C=C/c2ccnc3ccccc23)C[C@@H](C)C(=O)[C@H](C)[C@H]2NC(=O)O[C@@]21C
6 | 32 (≈ 45.2 µM) | > 128 | 3.1 (≈ 4.38 µM) | 6.2 (≈ 8.76 µM) | > 100 | > 100 | 0.39 (≈ 0.551 µM) | 1.56 (≈ 2.2 µM) | 2 (≈ 2.83 µM) | 0.25 (≈ 0.353 µM) | CC[C@H]1OC(=O)[C@H](C)C(=O)[C@H](C)[C@@H](O[C@@H]2O[C@H](C)C[C@H](N(C)C)[C@H]2O)[C@](C)(OCCNCc2ccncc2)C[C@@H](C)C(=O)[C@H](C)[C@@H](O)[C@]1(C)O
7 | 8 (≈ 10.4 µM) | 64 (≈ 83.6 µM) | 0.39 (≈ 0.509 µM) | 0.39 (≈ 0.509 µM) | 16 (≈ 20.9 µM) | > 100 | 0.125 (≈ 0.163 µM) | 1 (≈ 1.31 µM) | 1 (≈ 1.31 µM) | 0.125 (≈ 0.163 µM) | CC[C@H]1OC(=O)[C@H](C)C(=O)[C@H](C)[C@@H](O[C@@H]2O[C@H](C)C[C@H](N(C)C)[C@H]2O)[C@](C)(OC/C=C/c2ccc3ccccc3n2)C[C@@H](C)C(=O)[C@H](C)[C@H]2NC(=O)O[C@@]21C
8 | 2 (≈ 2.56 µM) | 64 (≈ 82 µM) | 0.1 (≈ 0.128 µM) | 0.1 (≈ 0.128 µM) | 64 (≈ 82 µM) | > 100 | 0.015 (≈ 0.0192 µM) | 0.5 (≈ 0.64 µM) | 0.25 (≈ 0.32 µM) | 0.015 (≈ 0.0192 µM) | CC[C@H]1OC(=O)[C@H](C)C(=O)[C@H](C)[C@@H](O[C@@H]2O[C@H](C)C[C@H](N(C)C)[C@H]2O)[C@](C)(OC/C=C/c2cnc3ccccc3c2)C[C@@H](C)C(=O)[C@H](C)[C@H]2N(N)C(=O)O[C@]12C
9 | 2 (≈ 2.55 µM) | 4 (≈ 5.11 µM) | 0.1 (≈ 0.128 µM) | 0.1 (≈ 0.128 µM) | 16 (≈ 20.4 µM) | > 100 | 0.03 (≈ 0.0383 µM) | 2 (≈ 2.55 µM) | 2 (≈ 2.55 µM) | 0.03 (≈ 0.0383 µM) | CC[C@H]1OC(=O)[C@H](C)C(=O)[C@H](C)[C@@H](O[C@@H]2O[C@H](C)C[C@H](N(C)C)[C@H]2O)[C@](C)(OCCNCc2cnc3ccccc3c2)C[C@@H](C)C(=O)[C@H](C)[C@H]2NC(=O)O[C@@]21C
10 | 8 (≈ 8.88 µM) | 128 (≈ 142 µM) | 3.1 (≈ 3.44 µM) | 0.2 (≈ 0.222 µM) | 64 (≈ 71 µM) | > 100 | 0.06 (≈ 0.0666 µM) | 4 (≈ 4.44 µM) | 4 (≈ 4.44 µM) | 0.06 (≈ 0.0666 µM) | CC[C@H]1OC(=O)[C@H](C)[C@@H](O[C@H]2C[C@@](C)(OC)[C@@H](O)[C@H](C)O2)[C@H](C)[C@@H](O[C@@H]2O[C@H](C)C[C@H](N(C)C)[C@H]2O)[C@](C)(OC/C=C/c2cnc3ccccc3c2)C[C@@H](C)C(=O)[C@H](C)[C@@H](O)[C@]1(C)O
